Assay results as given in ChEMBL document CHEMBL4229490, “Cytotoxic and NF-κB and mitochondrial transmembrane potential inhibitory pentacyclic triterpenoids from Syzygium corticosum and their semi-synthetic derivatives” (Bioorg Med Chem, 2018).
≈ marks a conversion by molar mass, not a printed value.

Key:
HT-29 [1] = experiment: Cytotoxicity against human HT-29 cells assessed as reduction in cell viability after 72 hrs by CellTiter 96 aqueous one solution assay; assay type: functional, cell-based; details: HT-29, 72 h
Procedure, shortened: (§1)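 Cells grown in RPMI 1640 with 10% FBS, penicillin and streptomycin; log-phase cells trypsinized, seeded, left overnight at 37 °C in 5% CO₂, then exposed 72 h to samples diluted from DMSO, with DMSO vehicle and paclitaxel control. Viability read by absorbance. IC50 taken relative to vehicle by nonlinear regression; triplicate, three independent experiments.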

MDA-MB-435 = experiment: Cytotoxicity against human MDA-MB-435 cells assessed as reduction in cell viability after 72 hrs by CellTiter 96 aqueous one solution assay; assay type: functional, cell-based; details: MDA-MB-435, 72 h; procedure, shortened: as §1
OVCAR-3 = experiment: Cytotoxicity against human OVCAR3 cells assessed as reduction in cell viability after 72 hrs by CellTiter 96 aqueous one solution assay; assay type: functional, cell-based; details: OVCAR-3, 72 h; procedure, shortened: as §1
Transcription factor p65 = Transcription factor p65 (Homo sapiens, UniProt Q04206); experiment: Inhibition of biotinylated consensus sequence binding to NF-kB p65 in human HeLa nuclear extracts after 3 hrs by ELISA
Transcription factor p65, sequence (Q04206 whole entry): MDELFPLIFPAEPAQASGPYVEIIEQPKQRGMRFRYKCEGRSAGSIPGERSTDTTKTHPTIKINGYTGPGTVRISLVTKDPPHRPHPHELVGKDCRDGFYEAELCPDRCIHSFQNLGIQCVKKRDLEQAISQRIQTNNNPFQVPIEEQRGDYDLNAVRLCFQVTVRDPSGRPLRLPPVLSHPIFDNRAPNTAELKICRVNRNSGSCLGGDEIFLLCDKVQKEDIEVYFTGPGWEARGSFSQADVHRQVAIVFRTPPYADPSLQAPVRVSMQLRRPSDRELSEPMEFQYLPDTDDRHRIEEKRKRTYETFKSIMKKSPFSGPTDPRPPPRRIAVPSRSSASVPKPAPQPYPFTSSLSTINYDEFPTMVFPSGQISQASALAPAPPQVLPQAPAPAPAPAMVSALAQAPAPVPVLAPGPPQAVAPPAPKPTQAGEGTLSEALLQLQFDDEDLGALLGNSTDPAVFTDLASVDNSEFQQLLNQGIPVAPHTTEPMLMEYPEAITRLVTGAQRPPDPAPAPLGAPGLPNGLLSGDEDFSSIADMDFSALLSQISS

HT-29 [2] = experiment: Inhibition of mitochondrial membrane potential in human HT-29 cells after 3 hrs by JC-1 staining based fluorescence assay; assay type: functional, cell-based; details: HT-29, 3 h
MDA-MB-231 = experiment: Cytotoxicity against human MDA-MB-231 cells assessed as reduction in cell viability after 72 hrs by CellTiter 96 aqueous one solution assay; assay type: functional, cell-based; details: MDA-MB-231, 72 h; procedure, shortened: as §1
HeLa = experiment: Cytotoxicity against human HeLa cells assessed as reduction in cell viability after 72 hrs by CellTiter 96 aqueous one solution assay; assay type: functional, cell-based
DU-145 = experiment: Cytotoxicity against human DU145 cells assessed as reduction in cell viability after 72 hrs by CellTiter 96 aqueous one solution assay; assay type: functional, cell-based; details: DU-145, 72 h

Row | SMILES | IC50 (HT-29 [1]) | IC50 (MDA-MB-435) | IC50 (OVCAR-3) [µM] | IC50 (Transcription factor p65) [µM] | IC50 (HT-29 [2]) [µM] | IC50 (MDA-MB-231) [µM] | IC50 (HeLa) [µg/mL] | IC50 (DU-145) [µg/mL]
1 | COc1cc2c(=O)oc3c(OC)c(O)cc4c(=O)oc(c1OC)c2c34 | > 10 µM | > 10 µM | > 10 | 1.6 | > 10 | – | – | –
2 | C=C(C)[C@@H]1CC[C@]2(C(=O)O)CC[C@]3(C)[C@H](CC[C@@H]4[C@@]5(C)C[C@@H](O)[C@H](OC(=O)/C=C/c6ccc(O)cc6)C(C)(C)[C@@H]5CC[C@]43C)[C@@H]12 | > 10 µM | > 10 µM | > 10 | 4.7 | > 10 | > 10 | – | –
3 | CC(=O)/C=C/[C@]12O[C@@]1(C)C[C@@H](O)CC2(C)C | > 10 µM | > 10 µM | > 10 | – | – | > 10 | – | –
4 | C=C(C)[C@@H]1CC[C@]2(C(=O)O)CC[C@]3(C)[C@H](CC[C@@H]4[C@@]5(C)CC[C@H](O)C(C)(C)[C@@H]5CC[C@]43C)[C@@H]12 [BETULINIC ACID] | > 10 µM | – | – | – | 3.5 | > 10 | – | –
5 | C[C@H]1[C@H](C)CC[C@]2(C(=O)O)CC[C@]3(C)C(=CC[C@@H]4[C@@]5(C)CC[C@H](OC(=O)c6ccc(Cl)cc6)C(C)(C)[C@@H]5CC[C@]43C)[C@H]12 | > 10 µM | – | – | > 10 | > 10 | > 10 | – | –
6 | CC1=CC(=O)CC(C)(C)[C@@]1(O)/C=C/[C@@H](C)O [BLUMENOL A] | > 10 µM | > 10 µM | > 10 | > 10 | > 10 | > 10 | – | –
7 | C=C(C)[C@@H]1CC[C@]2(C(=O)O)CC[C@]3(C)[C@H](CC[C@@H]4[C@@]5(C)CC[C@H](OC(=O)/C=C/c6ccc(O)c(OC)c6)C(C)(C)[C@@H]5CC[C@]43C)[C@@H]12 | > 10 µM | – | – | 5.4 | 0.51 | > 10 | – | –
8 | CC1(C)C[C@H](O)C[C@@]2(C)OC(=O)C=C12 [LOLIOLIDE] | > 10 µM | > 10 µM | > 10 | > 10 | > 10 | > 10 | – | –
9 | COc1c(C)c(O)c2c(c1C)O[C@H](c1ccc(O)cc1)CC2=O | > 10 µM | 6 µM | > 10 | – | – | > 10 | – | –
10 | COc1c(OC)c2oc(=O)c3cc4c(c5oc(=O)c(c1OC)c2c53)OCO4 | > 10 µM | > 10 µM | > 10 | > 10 | > 10 | – | – | –
11 | CC(=O)/C=C/[C@@]1(O)C(C)=CC(=O)CC1(C)C | > 10 µM | > 10 µM | > 10 | – | > 10 | – | – | –
12 | COc1c(C)c(O)c2c(=O)cc(-c3ccc(O)cc3)oc2c1C [SIDEROXYLIN] | > 10 µM | > 10 µM | > 10 | > 10 | > 10 | > 10 | – | –
13 | C=C(C)[C@@H]1CC[C@]2(C(=O)O)CC[C@]3(C(=O)O)[C@H](CC[C@@H]4[C@@]5(C)CC[C@H](O)C(C)(C)[C@@H]5CC[C@]43C)[C@@H]12 | > 10 µM | > 10 µM | > 10 | > 10 | > 10 | > 10 | – | –
14 | CC(=O)CC[C@@H](C1=C[C@@](C)(O)CCC1=O)C(C)C | > 10 µM | > 10 µM | > 10 | – | – | > 10 | – | –
15 | C=C(C)[C@@H]1CC[C@]2(C(=O)O)CC[C@]3(C)[C@H](CC[C@@H]4[C@@]5(C)C[C@@H](O)[C@H](O)C(C)(C)[C@@H]5CC[C@]43C)[C@@H]12 [ALPHITOLIC ACID] | > 10 µM | > 10 µM | > 10 | 8.7 | > 10 | > 10 | – | –
16 | C[C@H]1[C@H](C)CC[C@]2(C(=O)O)CC[C@]3(C)C(=CC[C@@H]4[C@@]5(C)CC[C@H](O)C(C)(C)[C@@H]5CC[C@]43C)[C@H]12 [URSOLIC ACID] | 11.1 µg/mL | 13.1 µg/mL | – | 0.031 | 3.5 | 5.9 | 11.1 to 13.1 (≈ 24.3 to 28.7 µM) | 11.1 to 13.1 (≈ 24.3 to 28.7 µM)
17 | C=C(C)[C@@H]1CC[C@]2(C(=O)OC)CC[C@]3(C(=O)O)[C@H](CC[C@@H]4[C@@]5(C)CC[C@H](O)C(C)(C)[C@@H]5CC[C@]43C)[C@@H]12 | > 10 µM | – | – | 1.5 | > 10 | > 10 | – | –
18 | CC1=CC(=O)CC(C)(C)[C@H]1/C=C/[C@@H](C)O | > 10 µM | > 10 µM | > 10 | – | – | > 10 | – | –
19 | C[C@H]1[C@H](C)CC[C@]2(CO)CC[C@]3(C)C(=CC[C@@H]4[C@@]5(C)CC[C@H](O)C(C)(C)[C@@H]5CC[C@]43C)[C@H]12 [UVAOL] | > 10 µM | > 10 µM | > 10 | > 10 | > 10 | > 10 | – | –
20 | C=C(C)[C@@H]1CC[C@]2(C(=O)O)CC[C@]3(CO)[C@H](CC[C@@H]4[C@@]5(C)CC[C@H](O)C(C)(C)[C@@H]5CC[C@]43C)[C@@H]12 | > 10 µM | > 10 µM | > 10 | > 10 | > 10 | > 10 | – | –
21 | COc1cc(C=O)cc(OC)c1O | > 10 µM | > 10 µM | > 10 | – | – | > 10 | – | –
22 | C=C(C)[C@H](O)CC[C@](C)(O)[C@H]1CC[C@]2(C)[C@@H]1CC[C@@H]1[C@@]3(C)CC[C@H](O)C(C)(C)[C@@H]3CC[C@]12C | > 10 µM | > 10 µM | > 10 | – | – | > 10 | – | –
23 | CC1(C)CC[C@]2(C(=O)O)CC[C@]3(C)C(=CC[C@@H]4[C@@]5(C)CC[C@H](O)C(C)(C)[C@@H]5CC[C@]43C)[C@@H]2C1 [OLEANOLIC_ACID] | > 10 µM | > 10 µM | > 10 | 2.4 | > 10 | > 10 | – | –
24 | COc1c(O)cc2c(=O)oc3c4c(cc5c(=O)oc1c2c35)OCO4 | > 10 µM | > 10 µM | > 10 | – | > 10 | > 10 | – | –
25 | C=C(C)[C@@H]1CC[C@]2(CO)CC[C@]3(C)[C@H](CC[C@@H]4[C@@]5(C)CC[C@H](O)C(C)(C)[C@@H]5CC[C@]43C)[C@@H]12 [BETULIN] | > 10 µM | > 10 µM | > 10 | 8.8 | > 10 | > 10 | – | –
26 | CC(=O)O[C@H]1C(=O)[C@@]2(C)[C@H]([C@H](OC(=O)c3ccccc3)[C@]3(O)C[C@H](OC(=O)[C@H](O)[C@@H](NC(=O)c4ccccc4)c4ccccc4)C(C)=C1C3(C)C)[C@]1(OC(C)=O)CO[C@@H]1C[C@@H]2O [PACLITAXEL] | 0.009 µM | 0.013 µM | 0.013 | – | – | 0.017 | – | –
27 | CC1(C)CC[C@]2(CO)CC[C@]3(C)C(=CC[C@@H]4[C@@]5(C)CC[C@H](O)C(C)(C)[C@@H]5CC[C@]43C)[C@@H]2C1 [ERYTHRODIOL] | > 10 µM | > 10 µM | > 10 | > 10 | > 10 | > 10 | – | –
